According to ChEMBL document CHEMBL4425095, “Novel Cephalosporins Selectively Active on Nonreplicating Mycobacterium tuberculosis” (J Med Chem, 2016):
≈ marks a conversion by molar mass, not a printed value. Calls of active or inactive are those of the source. No cut-off for these calls is given here.

Key:
[1] = test system: Mycobacterium tuberculosis; experiment: Antimycobacterial activity against replicating Mycobacterium tuberculosis mc2 6220 harboring panCD/lysA deletion mutant by two-fold serial dilution method; type: functional
How it was run: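 M. tuberculosis mc26220 in replicating medium supplemented with glycerol (final 0.5%), OADC, casamino acids 0.05%, lysine 240 μg/mL and pantothenate 24 μg/mL. Exposed to 2-fold serially diluted compound from DMSO. OD580 read after 7 days at 20% O2, 5% CO2. Reported as MIC90.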

[2] = test system: Mycobacterium tuberculosis; experiment: Antimycobacterial activity against non-replicating Mycobacterium tuberculosis mc2 6220 harboring panCD/lysA deletion mutant incubated for 3 days measured at OD580 = 0.1 by two-fold serial dilution method; type: functional
How it was run: (§1)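 M. tuberculosis mc26220 washed twice in PBS-tyloxapol and resuspended in Sauton's-based nonreplicating medium (pH 5.0, butyrate 0.05%, BSA, tyloxapol, lysine, pantothenate, 0.5 mM NaNO2). Incubated at 1% O2, 5% CO2 with 2-fold serially diluted compound from DMSO. After 3 days, diluted 5-fold in fresh replicating medium for outgrowth at 20% O2. Reported as MIC90.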

[3] = test system: Mycobacterium tuberculosis; experiment: Antimycobacterial activity against non-replicating Mycobacterium tuberculosis mc2 6220 harboring panCD/lysA deletion mutant incubated for 3 days measured at OD580 = 0.01 by two-fold serial dilution method; type: functional; how it was run: as §1
[4] = test system: Mycobacterium tuberculosis; experiment: Antimycobacterial activity against non-replicating Mycobacterium tuberculosis mc2 6220 harboring panCD/lysA deletion mutant incubated for 6 days measured at OD580 = 0.1 by two-fold serial dilution method; type: functional; how it was run: as §1
[5] = test system: Mycobacterium tuberculosis; experiment: Antimycobacterial activity against non-replicating Mycobacterium tuberculosis mc2 6220 harboring panCD/lysA deletion mutant incubated for 7 days measured at OD580 = 0.1 by two-fold serial dilution method; type: functional; how it was run: as §1
[6] = test system: Mycobacterium tuberculosis; experiment: Antimycobacterial activity against replicating Mycobacterium tuberculosis mc2 6220 harboring panCD/lysA deletion mutant incubated for 3 days measured at OD580 = 0.01 by two-fold serial dilution method; type: functional
[7] = test system: Mycobacterium tuberculosis; experiment: Antimycobacterial activity against non-replicating Mycobacterium tuberculosis mc2 6220 harboring panCD/lysA deletion mutant incubated for 7 days measured at OD580 = 0.01 by high throughput screen assay; type: functional, organism-based
[8] = test system: Mycobacterium tuberculosis; experiment: Antimycobacterial activity against non-replicating Mycobacterium tuberculosis mc2 6220 harboring panCD/lysA deletion mutant incubated for 7 days measured at OD580 = 0.01 by two-fold serial dilution method; type: functional; how it was run: as §1

Compound	MIC90 [1]	MIC90 [2]	MIC90 [3]	MIC90 [4]	MIC90 [5]	MIC90 [6]	Activity [7]	MIC90 [8]
C#CCOC(=O)C1=C(C)CS[C@@H]2[C@H](NC(=O)CCc3ccccc3)C(=O)N12	>100 µg/mL	19.97 µg/mL (≈ 51.9 µM)	1.11 µg/mL (≈ 2.89 µM)					
C#CCOC(=O)C1=C(C)CS[C@@H]2[C@H](NC(=O)CCc3ccc(Cl)cc3)C(=O)N12	>100 µg/mL	7.85 µg/mL (≈ 18.7 µM)	0.56 µg/mL (≈ 1.34 µM)					
CC1=C(C(=O)O)N2C(=O)[C@@H](NC(=O)[C@H](N)c3ccccc3)[C@H]2SC1 [CEPHALEXIN ANHYDROUS]	33.99 µg/mL (≈ 97.8 µM)	61.35 µg/mL (≈ 177 µM)	97.93 µg/mL (≈ 282 µM)	70.42 µg/mL (≈ 203 µM)	100 µg/mL (≈ 288 µM)	33.99 µg/mL (≈ 97.8 µM)		
COc1ccc(OCC(=O)N[C@@H]2C(=O)N3C(c4nc(C)no4)=C(C)CS[C@H]23)cc1	>100 µg/mL	14.57 µg/mL (≈ 35 µM)						
CC1=CS[C@@H]2[C@H](NC(=O)COc3ccccc3)C(=O)N2[C@H]1CO	>100 µg/mL	>100 µg/mL						
CCCc1noc(C2=C(C)CS[C@@H]3[C@H](NC(=O)Cc4ccc(Cl)cc4)C(=O)N23)n1	>100 µg/mL	2.63 µg/mL (≈ 6.07 µM)						
COC(=O)C1=C(C)CS[C@@H]2[C@H](NC(=O)CCc3ccc(OC)cc3)C(=O)N12	59.82 µg/mL (≈ 153 µM)		0.39 µg/mL (≈ 0.999 µM)		3.28 µg/mL (≈ 8.4 µM)			
CCCOC(=O)N[C@@H]1C(=O)N2C(C(=O)OCCC)=C(C)CS[C@H]12	55.44 µg/mL (≈ 162 µM)	2.61 µg/mL (≈ 7.62 µM)	3.11 µg/mL (≈ 9.08 µM)	0.52 µg/mL (≈ 1.52 µM)		55.44 µg/mL (≈ 162 µM)	Active	
CCCOC(=O)C1=C(C)CS[C@@H]2[C@H](NC(=O)CCc3ccccc3)C(=O)N12	53.64 µg/mL (≈ 138 µM)				1.24 µg/mL (≈ 3.19 µM)			0.6 µg/mL (≈ 1.54 µM)
CCC(C)OC(=O)C1=C(C)CS[C@@H]2[C@H](NC(=O)CCc3ccc(OC)cc3)C(=O)N12 (stereo partly specified)	>100 µg/mL				2.95 µg/mL (≈ 6.82 µM)			1.57 µg/mL (≈ 3.63 µM)
CCCCOC(=O)C1=C(C)CS[C@@H]2[C@H](NC(=O)CCc3ccc(OC)cc3)C(=O)N12	>100 µg/mL				0.26 µg/mL (≈ 0.601 µM)			0.24 µg/mL (≈ 0.555 µM)
CC1=C(c2nc(C)no2)N2C(=O)[C@@H](NC(=O)COc3ccc(C(F)(F)F)cc3)[C@H]2SC1	>100 µg/mL	5.26 µg/mL (≈ 11.6 µM)						
COC(=O)C1=C(C)CS[C@@H]2[C@H](NC(=O)COc3ccc(Cl)cc3)C(=O)N12	>100 µg/mL				1.25 µg/mL (≈ 3.15 µM)			0.95 µg/mL (≈ 2.39 µM)
CCOC(=O)C1=C(C)CS[C@@H]2[C@H](NC(=O)COc3ccc(Cl)cc3)C(=O)N12	>100 µg/mL				2.38 µg/mL (≈ 5.79 µM)			1.07 µg/mL (≈ 2.6 µM)
CCCCOC(=O)C1=C(C)CS[C@@H]2[C@H](NC(=O)CCc3ccc(Cl)cc3)C(=O)N12	>100 µg/mL				1.24 µg/mL (≈ 2.84 µM)			0.72 µg/mL (≈ 1.65 µM)
CC1=C(C(=O)O)N2C(=O)[C@@H](NC(=O)COc3ccccc3)[C@H]2SC1	>100 µg/mL				>34.84 µg/mL			>34.84 µg/mL
CCCc1noc(C2=C(C)CS[C@@H]3[C@H](NC(=O)CCc4ccc(C)cc4)C(=O)N23)n1	>100 µg/mL				2.32 µg/mL (≈ 5.44 µM)			0.98 µg/mL (≈ 2.3 µM)
C=CC1=C(C(=O)O)N2C(=O)[C@@H](NC(=O)/C(=N\O)c3csc(N)n3)[C@H]2SC1	4.11 µg/mL (≈ 10.4 µM)				>100 µg/mL			77.84 µg/mL (≈ 197 µM)
CCCCOC(=O)C1C(C)=CS[C@@H]2[C@H](NC(=O)COc3ccccc3)C(=O)N12 (stereo partly specified)	>100 µg/mL				1.28 µg/mL (≈ 3.16 µM)			0.79 µg/mL (≈ 1.95 µM)
CCCc1noc(C2=C(C)CS[C@@H]3[C@H](NC(=O)CCc4ccc(F)cc4)C(=O)N23)n1	>100 µg/mL				0.91 µg/mL (≈ 2.11 µM)			0.48 µg/mL (≈ 1.11 µM)
CCCCOc1ccc(CCC(=O)N[C@@H]2C(=O)N3C(c4nc(CCC)no4)=C(C)CS[C@H]23)cc1	>100 µg/mL				0.76 µg/mL (≈ 1.57 µM)			0.47 µg/mL (≈ 0.97 µM)
COCC1=C(C)CS[C@@H]2[C@H](NC(=O)COc3ccccc3)C(=O)N12	>96.74 µg/mL	>100 µg/mL						

Compound	MIC90 [1]	MIC90 [2]	MIC90 [3]	MIC90 [4]	MIC90 [5]	MIC90 [6]	Activity [7]	MIC90 [8]
CC1=C(c2nc(C)no2)N2C(=O)[C@@H](NC(=O)COc3ccc(C)cc3)[C@H]2SC1	>100 µg/mL	7.42 µg/mL (≈ 18.5 µM)						
CCOC(=O)C1=C(C)CS[C@@H]2[C@H](NC(=O)CCc3ccc(OC)cc3)C(=O)N12	21.37 µg/mL (≈ 52.8 µM)				0.51 µg/mL (≈ 1.26 µM)			0.4 µg/mL (≈ 0.989 µM)
CNC(=O)C1=C(C)CS[C@@H]2[C@H](NC(=O)COc3ccccc3)C(=O)N12	>100 µg/mL				>36.14 µg/mL			>36.14 µg/mL
COC(=O)C1=C(C)CS[C@@H]2[C@H](NC(=O)[C@H](NC(=O)OC(C)(C)C)c3ccccc3)C(=O)N12	>100 µg/mL				18.07 µg/mL (≈ 39.2 µM)			16.51 µg/mL (≈ 35.8 µM)
CC1=C(C(=O)O)N2C(=O)[C@@H](NC(=O)CCc3ccc(Br)cc3)[C@H]2SC1	96.13 µg/mL (≈ 226 µM)				>42.53 µg/mL			>42.53 µg/mL
CC1=C(C(=O)OCc2ccccc2)N2C(=O)[C@@H](NC(=O)COc3ccc(Cl)cc3)[C@H]2SC1	>100 µg/mL				8.07 µg/mL (≈ 17.1 µM)			0.87 µg/mL (≈ 1.84 µM)
CCCOC(=O)C1=C(C)CS[C@@H]2[C@H](NC(=O)COc3ccc(Cl)cc3)C(=O)N12	>100 µg/mL				1.34 µg/mL (≈ 3.15 µM)			0.66 µg/mL (≈ 1.55 µM)
COC(=O)C1=C(C)CS[C@@H]2[C@H](NC(=O)[C@@H](c3ccccc3)N(C)C)C(=O)N12	>100 µg/mL				>38.95 µg/mL			>38.95 µg/mL
C#CCOC(=O)C1=C(C)CS[C@@H]2[C@H](NC(=O)COc3ccc(Cl)cc3)C(=O)N12	>100 µg/mL				3.95 µg/mL (≈ 9.39 µM)			1.53 µg/mL (≈ 3.64 µM)
CCCOC[C@H]1C(C)=CS[C@@H]2[C@H](NC(=O)COc3ccccc3)C(=O)N21	>100 µg/mL	>100 µg/mL						
CCCc1noc(C2=C(C)CS[C@@H]3[C@H](NC(=O)COc4ccc(C)cc4)C(=O)N23)n1	>100 µg/mL	14.31 µg/mL (≈ 33.4 µM)						
CCCCOc1ccc(CCC(=O)N[C@@H]2C(=O)N3C(c4nc(C)no4)=C(C)CS[C@H]23)cc1	>100 µg/mL	59.36 µg/mL (≈ 130 µM)						
COc1ccc(OCC(=O)N[C@@H]2C(=O)N3C(C(=O)OCc4ccccc4)=C(C)CS[C@H]23)cc1	>100 µg/mL				2.53 µg/mL (≈ 5.4 µM)			1.54 µg/mL (≈ 3.29 µM)
CCCc1noc(C2=C(C)CS[C@@H]3[C@H](NC(=O)CCc4ccccc4Cl)C(=O)N23)n1	>100 µg/mL				1.27 µg/mL (≈ 2.84 µM)			0.52 µg/mL (≈ 1.16 µM)
COC(=O)C1=C(C)CS[C@@H]2[C@H](NC(=O)CCc3ccccc3)C(=O)N12	>100 µg/mL				1.27 µg/mL (≈ 3.52 µM)			10.4 µg/mL (≈ 28.9 µM)
CCCN[C@@H]1C(=O)N2C(C(=O)OCCC)=C(C)CS[C@H]12	>100 µg/mL	2.69 µg/mL (≈ 9.01 µM)	0.7 µg/mL (≈ 2.35 µM)	0.45 µg/mL (≈ 1.51 µM)		>100 µg/mL	Active	
COc1ccc(CCC(=O)N[C@@H]2C(=O)N3C(C(=O)OCc4ccccc4)=C(C)CS[C@H]23)cc1	>100 µg/mL				0.42 µg/mL (≈ 0.9 µM)			0.39 µg/mL (≈ 0.836 µM)
CC1=C(C(N)=O)N2C(=O)[C@@H](NC(=O)COc3ccccc3)[C@H]2SC1	>100 µg/mL				>100 µg/mL			59.68 µg/mL (≈ 172 µM)
CCCc1noc(C2=C(C)CS[C@@H]3[C@H](NC(=O)c4ccc(Cl)cc4)C(=O)N23)n1	>100 µg/mL				2.28 µg/mL (≈ 5.44 µM)			1.06 µg/mL (≈ 2.53 µM)
CC1=CS[C@@H]2[C@H](NC(=O)COc3ccccc3)C(=O)N2[C@H]1COS(=O)(=O)c1ccc(Br)cc1	>83.24 µg/mL				>55.34 µg/mL			>55.34 µg/mL
CC1=C(c2nc(C)no2)N2C(=O)[C@@H](NC(=O)COc3cccc(Cl)c3)[C@H]2SC1	>100 µg/mL	2.59 µg/mL (≈ 6.15 µM)						
CCCCOC(=O)C1=C(C)CS[C@@H]2[C@H](NC(=O)CCc3ccccc3)C(=O)N12	>100 µg/mL				<0.24 µg/mL			0.21 µg/mL (≈ 0.522 µM)
